These results are taken from ChEMBL document CHEMBL2073884, “Functional characterization of pH-sensitive organic anion transporting polypeptide OATP-B in human” (J Pharmacol Exp Ther, 2004).

What all share (assay type): functional, cell-based
Data set [1] addresses T1, Solute carrier organic anion transporter family member 2B1 (Homo sapiens, UniProt O94956).
T1 sequence (O94956 whole entry): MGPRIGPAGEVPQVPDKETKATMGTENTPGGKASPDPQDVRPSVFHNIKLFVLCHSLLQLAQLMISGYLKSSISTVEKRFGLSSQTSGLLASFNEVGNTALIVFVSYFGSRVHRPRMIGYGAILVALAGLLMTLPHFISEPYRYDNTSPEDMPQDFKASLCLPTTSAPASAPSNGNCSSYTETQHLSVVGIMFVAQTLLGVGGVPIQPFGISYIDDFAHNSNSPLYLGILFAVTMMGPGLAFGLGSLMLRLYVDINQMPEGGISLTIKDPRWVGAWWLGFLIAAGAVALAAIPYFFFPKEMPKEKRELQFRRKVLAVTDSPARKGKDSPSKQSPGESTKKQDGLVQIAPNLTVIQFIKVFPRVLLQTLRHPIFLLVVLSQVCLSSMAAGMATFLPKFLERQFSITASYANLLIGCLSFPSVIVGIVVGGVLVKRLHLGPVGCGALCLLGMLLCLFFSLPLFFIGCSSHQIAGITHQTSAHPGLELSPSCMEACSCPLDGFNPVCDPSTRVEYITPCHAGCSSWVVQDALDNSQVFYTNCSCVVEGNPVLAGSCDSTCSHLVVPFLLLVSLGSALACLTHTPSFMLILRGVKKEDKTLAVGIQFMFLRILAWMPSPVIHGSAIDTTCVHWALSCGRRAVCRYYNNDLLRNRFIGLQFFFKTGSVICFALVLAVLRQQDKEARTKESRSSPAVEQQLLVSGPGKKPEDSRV
Description: TP_TRANSPORTER: uptake (pH 7.4) of Lactate at a concentration of 1.91 u M in OATP-B-expressing HEK293 cells. Particulars: hek293, pH 7.4, 1.91 µM. The method in brief: (§1)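 HEK293 cells transiently transfected with pcDNA3/OATP-B (calcium phosphate) or empty vector were used 40-48 h later. Suspensions were preincubated 20 min at 37°C in HEPES saline (pH 7.4), then incubated 10 min in MES/Tris-buffered uptake medium (pH 5.0 or 7.4). Cells were separated by silicone-oil centrifugal filtration. Uptake was inulin-corrected, expressed as µL/mg protein, and mock-subtracted; n=3-4.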

In data set [2] the target is T1, Solute carrier organic anion transporter family member 2B1. The experiment in a line: TP_TRANSPORTER: uptake (pH 5.0) of Lactate at a concentration of 1.91 u M in OATP-B-expressing HEK293 cells. Particulars: hek293, pH 5, 1.91 µM. The method in brief: as §1
For data set [3] the target is unchanged. The experiment in a line: TP_TRANSPORTER: uptake (pH 7.4) of Estradiol-17beta-D-glucuronide at a concentration of 5.72 nM in OATP-B-expressing HEK293 cells. The conditions noted are these: hek293, pH 7.4, 0.00572 µM. A digest of the protocol: (§2)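 HEK293 cells transiently transfected with OATP-B cDNA (calcium phosphate) or vector alone (mock), used 40-48 h later as suspensions. Preincubated 20 min at 37°C in HEPES buffer pH 7.4, then incubated with radiolabeled compound in uptake medium pH 5.0 or 7.4. DHEAS was taken up for 5 min; estradiol-17ß-glucuronide for 10 min. Cells separated by silicone oil/paraffin centrifugal filtration and counted by scintillation. Uptake (µL/mg protein) corrected for [14C]inulin adsorption; mock subtracted; n=3 or 4.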

For data set [4] the target is unchanged. The experiment in a line: TP_TRANSPORTER: uptake (pH 5.0) of Estradiol-17beta-D-glucuronide at a concentration of 5.72 nM in OATP-B-expressing HEK293 cells. Particulars: hek293, pH 5, 0.00572 µM. A digest of the protocol:
as §2

For data set [5] the target is unchanged. The experiment in a line: TP_TRANSPORTER: uptake (pH 7.4) of Estrone-3-sulfate at a concentration of 5.43 nM in OATP-B-expressing HEK293 cells. The conditions noted are these: hek293, pH 7.4, 0.00543 µM. A digest of the protocol:
(§3)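 OATP-B- or vector-transfected HEK293 cells were harvested 40-48 h after transfection and preincubated 20 min at 37°C in pH 7.4 HEPES saline. [3H]estrone-3-sulfate uptake was run for 1 min in uptake medium at pH 5.0 or 7.4 and stopped by silicone-oil centrifugal filtration. Radioactivity was counted by scintillation, corrected for [14C]inulin adsorption and given as µL/mg protein. Mock uptake was subtracted; n=3-4.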

The target is the same in data set [6]. The experiment in a line: TP_TRANSPORTER: uptake (pH 5.0) of Estrone-3-sulfate at a concentration of 5.43 nM in OATP-B-expressing HEK293 cells. The conditions noted are these: hek293, pH 5, 0.00543 µM. A digest of the protocol:
as §3

The target is the same in data set [7]. Description: TP_TRANSPORTER: uptake (pH 7.4) of Fexofenadine at a concentration of 10 u M in OATP-B-expressing HEK293 cells. Particulars: hek293, pH 7.4, 10 µM. The method in brief:
(§4)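 Transiently transfected OATP-B or mock HEK293 cells were preincubated 20 min at 37°C (pH 7.4), then exposed for 30 min to uptake medium at pH 5.0 or 7.4. Pellets were collected through silicone oil, sonicated, extracted in 50% methanol, dried and quantified by HPLC (ODS column, fluorescence ex 240/em 290 nm). Results are µL/mg protein after mock subtraction; n=3-4.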

Data set [8] has the same target. Description: TP_TRANSPORTER: uptake (pH 5.0) of Fexofenadine at a concentration of 10 u M in OATP-B-expressing HEK293 cells. Particulars: hek293, pH 5, 10 µM. The method in brief:
as §4

Data set [9] has the same target. Description: TP_TRANSPORTER: uptake (pH 7.4) of Dehydroepiandrosterone-3-sulfate at a concentration of 2.98 nM in OATP-B-expressing HEK293 cells. Particulars: hek293, pH 7.4, 0.00298 µM. A digest of the protocol: as §2
Data set [10] has the same target. The experiment in a line: TP_TRANSPORTER: uptake (pH 5.0) of Dehydroepiandrosterone-3-sulfate at a concentration of 2.98 nM in OATP-B-expressing HEK293 cells. Particulars: hek293, pH 5, 0.00298 µM. A digest of the protocol:
as §2

For data set [11] the target is unchanged. The experiment in a line: TP_TRANSPORTER: uptake (pH 7.4) of Pravastatin at a concentration of 14.7 u M in OATP-B-expressing HEK293 cells. The conditions noted are these: hek293, pH 7.4, 14.7 µM. A digest of the protocol:
as §1

The target is the same in data set [12]. Description: TP_TRANSPORTER: uptake (pH 5.0) of Pravastatin at a concentration of 14.7 u M in OATP-B-expressing HEK293 cells. The conditions noted are these: hek293, pH 5, 14.7 µM. A digest of the protocol: as §1
Substrate in data set [13]: C[C@]12CC[C@@H]3c4ccc(OS(=O)(=O)O)cc4CC[C@H]3[C@@H]1CCC2=O
The experiment in a line: TP_TRANSPORTER: uptake (pH 7.4) in OATP-B-expressing HEK293 cells. A digest of the protocol: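 OATP-B- or mock-transfected HEK293 suspensions. Preincubated 20 min at 37°C at pH 7.4, then substrate uptake in medium at pH 7.4 (Tris-adjusted). Uptake was separated by centrifugal filtration through oil and measured by scintillation, or by HPLC-fluorescence for fexofenadine. Expressed as cell-to-medium ratio (µL/mg protein), corrected by [14C]inulin space; OATP-B-specific = transfected minus mock; n=3 or 4.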

Substrate in data set [14]: CC[C@H](C)C(=O)O[C@H]1C[C@H](O)C=C2C=C[C@H](C)[C@H](CC[C@@H](O)C[C@@H](O)CC(=O)O)[C@H]21
Description: (§5) TP_TRANSPORTER: uptake (pH 5.0) in OATP-B-expressing HEK293 cells.

Substrate in data set [15]: C[C@]12CC[C@@H]3c4ccc(OS(=O)(=O)O)cc4CC[C@H]3[C@@H]1CCC2=O
The data set is described as §5.

Regarding `C[C@@H](O)C(=O)O` [D-LACTIC ACID], the Activity entry in data set [1] and in data set [2] was “is not a substrate [-]” in each case.
As for `C[C@]12CC[C@@H]3c4ccc(O)cc4CC[C@H]3[C@@H]1CC[C@@H]2O[C@@H]1O[C@H](C(=O)O)[C@@H](O)[C@H](O)[C@H]1O` [ESTRADIOL 17B GLUCURONIDE], the Activity entry in data set [3] and in [4] was “is not a substrate [-]” throughout.
On to `C[C@]12CC[C@@H]3c4ccc(OS(=O)(=O)O)cc4CC[C@H]3[C@@H]1CCC2=O` [ESTRONE SULFURIC ACID], for which the Activity entry in data set [5] and in data set [6] was “substrate [+]” in each case.
Consider `CC(C)(C(=O)O)c1ccc(C(O)CCCN2CCC(C(O)(c3ccccc3)c3ccccc3)CC2)cc1` (stereo not given) [FEXOFENADINE], for which the Activity entry in [7] and in data set [8] was “substrate [+]” throughout.
With `C[C@]12CC[C@H](OS(=O)(=O)O)CC1=CC[C@@H]1[C@@H]2CC[C@]2(C)C(=O)CC[C@@H]12` [PRASTERONE SULFURIC ACID], the Activity result in data set [9] and in data set [10] was “substrate [+]” in each case.
With `CC[C@H](C)C(=O)O[C@H]1C[C@H](O)C=C2C=C[C@H](C)[C@H](CC[C@@H](O)C[C@@H](O)CC(=O)O)[C@H]21` [PRAVASTATIN], the Activity result in data set [11] is “is not a substrate [-]”; in [12] it was “substrate [+]”.

B1: Solute carrier organic anion transporter family member 2B1 (Homo sapiens) (protein)
chain: T1 sequence (O94956 whole entry)
Turning to B1, the figures for the Km in [13], in data set [14] and in [15] were 8.09 µM, 2250 µM and 13.1 µM, respectively.
